CSN deneddyl inh – blocks human CSN-mediated cullin deneddylation; Purified CSN, SCF-Nedd8-OG deneddylation, fluorescence polarization; inhibition, % at 12.5 µM; hit rate 0.38% among 360,000; AID 651999;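 active = pattern-corrected inhibition above about 35%, with an unprinted fluorescence ratio check between 0.5 and 1.5, limit read from the data, passing the limit was not always enough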;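 note: 0% = enzyme with substrate and 100% = substrate without enzyme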
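Test system: Human Csn5 produced in HEK293T cells | Compound: 12.5 µM single point | Times: 90 min, room temperature | Signal: Fluorescence polarization readout | Read-out basis: % inhibition of substrate cleavage by Csn5 | Controls: no-enzyme wells high, enzyme-with-substrate wells low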
TPT1 inh – inhibitors of Candida albicans tRNA 2'-phosphotransferase TPT1. recombinant caTPT1, FP RNA substrate dephosphorylation. AID 1962. inhibition, % at 5 µM. hit rate 0.81% among 300,000;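 active = inhibition above the mean of all tested compounds plus 3 SD, set per screening campaign, cut at about 24% in these data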;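 note: plate controls were DMSO alone for no effect and ferristatin control at 100 nM for full effect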
SENP1 inh – blocks the human SENP1 SUMO protease catalytic domain; inhibition, % at 10 µM; recombinant SENP1 catalytic domain, CyPet-SUMO1-YPet FRET cleavage; Q9P0U3; hit rate 0.21% among 360,000;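 active = inhibition at least 30% at 10 µM, raw YFP signal under a set limit, fluorescence ratio 0.5 to 1.5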;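 note: 0% = enzyme with DMSO and 100% = no enzyme wells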
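Material: hSENP1 catalytic domain, recombinant; medium: Tris pH 8 with BME, BSA, NP40 and catalase; compound: single concentration of 10 µM compound, 0.5% DMSO final; technique: FRET read of cyan and yellow fluorescence; timing: 50 min enzyme reaction, room temperature, light-protected; reagent: SFCypet-SUMO1-SFYpet substrate at 25 nM; control set: no-enzyme low, enzyme-DMSO high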
Rpn11 inh – blocks the human proteasome subunit Rpn11; hit rate 0.59% among 360,000; human 26S proteasome, Ub4-pepOG fluorescence polarization; 20S core pre-blocked with epoxomicin; AID 588493; O00487; calls only at 20 µM;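 active = inhibition at 20 µM, scaled to each plate's controls, above about 33%, limit read from the data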
UBC9 SUMO inh – blocks human SUMOylation mediated by UBC9. P63279. HTRF SUMOylation assay, SAE1/SAE2 + UBC9, in vitro. inhibition, % at 35 µM. hit rate 0.36% among 290,000; in the data active = inhibition above about 50%, passing the limit was not always enough
Target sequence (P63279 whole entry, looked up): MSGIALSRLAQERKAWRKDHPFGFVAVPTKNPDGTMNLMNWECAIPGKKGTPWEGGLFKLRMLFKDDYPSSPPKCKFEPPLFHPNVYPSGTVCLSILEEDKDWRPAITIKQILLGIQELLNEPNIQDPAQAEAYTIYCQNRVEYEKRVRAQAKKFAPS
HNF4A DNA FP – change in binding of human HNF4 alpha to DNA; HNF4a-FITC DNA binding, fluorescence polarization, 1 h; P41235; hit rate 0.3% among 360,000; activity change, % at 10 µM; AID 1224865; in the data active = activity change above about 30%, passing the limit was not always enough
Target sequence (P41235 whole entry, looked up): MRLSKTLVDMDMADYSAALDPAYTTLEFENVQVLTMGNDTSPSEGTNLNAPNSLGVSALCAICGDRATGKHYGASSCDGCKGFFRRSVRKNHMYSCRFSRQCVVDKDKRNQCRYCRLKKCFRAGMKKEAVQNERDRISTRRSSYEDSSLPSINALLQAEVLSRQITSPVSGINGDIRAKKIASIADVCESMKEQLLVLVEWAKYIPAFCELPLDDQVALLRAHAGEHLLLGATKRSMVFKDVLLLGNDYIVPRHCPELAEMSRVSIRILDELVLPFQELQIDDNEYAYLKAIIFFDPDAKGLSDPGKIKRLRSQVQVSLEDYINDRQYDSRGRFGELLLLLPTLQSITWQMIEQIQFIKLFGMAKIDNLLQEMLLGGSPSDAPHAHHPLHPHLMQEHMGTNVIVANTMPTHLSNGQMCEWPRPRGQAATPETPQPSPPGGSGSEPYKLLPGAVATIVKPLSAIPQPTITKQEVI
caTPT1 confirm – TPT1 (C. albicans) inhibition, confirmation. shares compounds with TPT1 inh. recombinant caTPT1, fluorescence polarization, RNase T1 coupled. inhibition, % at 5 µM. hit rate 74% among 2,400. AID 2149;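 active = inhibition above the primary screen limit, the mean inhibition of all tested compounds plus 3 SD, cut at about 25% in these data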
RNase T1 inh – RNase T1 inhibition in TPT1 counter-screen | shares compounds with TPT1 inh | RNase T1 cleavage, fluorescence polarization, 1536-well | inhibition, % at 5 µM | hit rate 83% among 2,400 | AID 2153;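 active = inhibition above the solvent-only control well mean plus 3 SD, limit set per screening run, cut at about 23% in these data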;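 note: plate controls were DMSO wells with enzyme for no effect and wells without RNase T1 for full effect; inhibitors block cleavage so intact labeled substrate keeps polarization high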
* hit, by the source's call; i = inactive; x = no result given; + = active, no number. This is a sample that favours compounds with a hit; in the whole collection about 1.8% have one here.

SMILES	CSN deneddyl inh	TPT1 inh	SENP1 inh	Rpn11 inh	UBC9 SUMO inh	HNF4A DNA FP	caTPT1 confirm	RNase T1 inh
O=C(N/N=C/c1cc(Br)cc(Br)c1O)c1cccc(S(=O)(=O)N2CCOCC2)c1	97	48*	-36	x	4	85	55*	54*
CCCCn1c(N)c(N(Cc2ccccc2OC)C(=O)CSCC(=O)Nc2ccc(C)cc2)c(=O)[nH]c1=O	2	x	-3	i	x	-4	x	x
CCn1c(O)c(/C=N/N=C2CCCCC2)c2cc(C3=NNC(=O)CC3)ccc21	12	37*	-3	i	-14	12	23	36*
CN1/C(=C\C=C2/C(=O)Oc3ccccc3C2=O)C(C)(C)c2ccccc21	x	98*	x	x	48	x	5	13
Cc1oc(C)c2c(=O)ccc3c(c12)OC(N)=C(C#N)C3c1ccc(F)cc1 (stereo not given)	27	31*	-17	x	0	18	17	28*
CCc1cc(=O)oc2cc(C)c(CN3CCCCC3)c(O)c12	23	0	-40	i	38	-5	x	x
Cc1ccc(/C=C2/Sc3ccc(C(=O)N4CCN(c5ccccn5)CC4)cc3NC2=O)cc1	14	28*	-11	i	38	17	49*	61*
CC(C)(C)c1ccc(/C=C/C(=O)O)s1	-1	2	0	i	0	0	x	x
CCNC(=O)C1(C)CCCN(C(=O)c2cc(C)n(C(C)(C)C)n2)C1 (stereo not given)	-4	x	1	i	x	2	x	x
O=C(O)C(=O)/C(=C\c1cccc(Cl)c1)c1ccc2ccccc2n1	0	30*	-35	i	14	0	42*	58*
Cc1cc(NC(=O)CSc2nc3ccccc3n2CC(=O)N2CC(C)CC(C)C2)no1 (stereo not given)	-3	3	1	i	0	6	x	x
Cc1cc(C2C(C#N)=C(N)SC(N)=C2C#N)c(C)s1	106	101*	-20	x	17	85	46*	59*
O=C(C[n+]1cc(Br)cc2ccccc21)c1ccccc1	14	40*	22	x	12	26	48*	64*
Cc1sc(NC(=S)NC(=O)c2ccccc2)c(C#N)c1C	0	2	1	i	x	-1	x	x
O=C1C=C(N2CCOCC2)c2ccccc2C1=O	30	-1	0	i	96*	2	x	x
O=C(O)c1ccc(-n2cccc2/C=C2/NC(=O)N(c3cccc(Cl)c3)C2=O)cc1	35	x	-22	x	42	-66	x	x
CCCC1=[N+](CC(=O)c2ccccc2)CCn2c(C)ccc21	-1	12	-14	i	-1	1	x	x
CCCCc1nc2ccccc2c(N)c1CCC (tested in a mixture with another compound)	-4	40*	4	i	8	-2	4	5
C#CC1(O)CC(C)NCC1(C)CCC#N (stereo not given)	-3	0	0	i	6	2	x	x
Cc1cc(/C=C2\SC(=S)N(Cc3ccco3)C2=O)c(C)n1-c1ccccc1	24	102*	-27	x	40	45*	98*	106*
CCn1c(N)c(C(=O)NCC2CCCO2)sc1=S (stereo not given)	-1	-2	2	i	1	0	x	x
CC(C)N1CCc2c(sc(N)c2C#N)C1	9	30*	-20	i	24	19	42*	48*
CCN(CC)c1ccc(/C=c2\sc3nnc(-c4ccccc4Cl)n3c2=O)cc1	-2	+	-18	x	-4	87	176*	163*
Cc1cc(C)cc(N=C(NO)c2cccc([N+](=O)[O-])c2)c1	2	2	2	i	21	1	x	x
COc1ccc(N=C2S/C(=C\c3ccc(N4CCOCC4)o3)C(=O)N2CCc2c[nH]c3ccccc23)cc1	122	131*	-20	x	33	132	141*	136*
SMILES	CSN deneddyl inh	TPT1 inh	SENP1 inh	Rpn11 inh	UBC9 SUMO inh	HNF4A DNA FP	caTPT1 confirm	RNase T1 inh
COc1cc(C(=O)NCC(=O)OCc2ccccc2Cl)cc(OC)c1OC	7	-2	3	i	-13	-3	x	x
CCN1CCc2c(sc(NC(=O)c3ccc(S(=O)(=O)N(C)c4ccccc4)cc3)c2C(=O)NC)C1	19	133*	-31	i	6	27	150*	145*
CNC(=S)N/N=C/c1c2ccccc2c(Cl)c2ccccc12	0	25*	-17	i	15	5	18	24*
CC(C)N1CC=C2C(C#N)=C(N)C(C#N)(C#N)C(c3ccccc3)C2C1 (stereo not given)	-21	-26	-23	i	24	-38	x	x
CCCN1CCN(C(=O)C2CCN(c3nnc(C)c4c(C)n(-c5ccc(C)cc5)nc34)CC2)CC1	27	28*	21	x	0	34	36*	48*
CCN(CC)c1nc2ccccc2nc1C(C#N)C(=O)NCCCOC (stereo not given)	-4	13	-22	i	18	7	x	x
COc1ccc(N/N=C(/N=Nc2nc(C)cc(=O)[nH]2)c2ccccc2)cc1	-4	-1	5	i	-5	-1	x	x
CCN(CC)c1ccc(/C=C/c2cccc[n+]2C)c(OC)c1	140	58*	77	x	-10	179	62*	68*
CCN(CC)c1ccc2cc(C(=O)NNC(=O)c3ccc(S(=O)(=O)N4CCCCC4)cc3)c(=O)oc2c1	17	49*	-27	x	11	14	77*	86*
O=C1CC(c2ccccc2)CC(=O)C1=CN1CCCC1 (stereo not given)	4	-1	1	i	-2	-3	x	x
Cn1c(=O)c(Oc2cc(Cl)cc(Cl)c2)nc2ccccc21	-11	2	0	i	5	0	x	x
Cc1ccc(-c2nn3c(C)nnc3s2)cc1NC(=O)c1ccc(-c2cccc(Cl)c2)o1	11	x	-5	x	31	-3	x	x
CC(C)NC(=O)/C(C#N)=C/c1ccc(N(C)C)o1	128	158*	-45	x	-12	170	177*	167*
COC(=O)C1(C)NC(c2ccc(Cl)cc2)C2C(=O)N(c3ccccc3)C(=O)C21 (stereo not given)	-2	82*	2	i	13	1	5	5
O=C(O)CCn1cc(/C=C2/NC(=S)N(c3ccccc3)C2=O)c(-c2ccccc2)n1	-15	1	-44	i	0	3	x	x
